Test results taken from ChEMBL document CHEMBL5303300, “EUbOPEN Chemogenomics Library - Multiplex” (2023).
Values joined by “and” are separate entries in the source; they are usually repeats but may differ in a detail not shown here. Equal values may be shown once.

Tested on: HEK-293T
Assay: Multiplex assay against HEK293T
Assay type: toxicity, cell-based
Conditions: human, number of replicates 2
Outline: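 Cells stained live at seeding with Hoechst33342, BioTracker Green Microtubule Cytoskeleton Dye, MitoTracker Red and Annexin V Alexa Fluor 680 were imaged on a CQ1 microscope at 37°C and 5% CO2 after compound addition. Their classification by CellPathfinder machine-learning gating ran from Hoechst high-intensity objects versus normal cells, to healthy, pyknosed or fragmented nuclei among normal cells, to mitotic or apoptotic among pyknosed cells. Tubulin, mitochondrial-mass and membrane-permeability phenotypes are per cents of healthy-nucleus cells.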

[1] = 12 h, 1 µM, compound concentration 1 uM
[2] = 12 h, 10 µM, compound concentration 10 uM
[3] = 24 h, 1 µM, compound concentration 1 uM
[4] = 24 h, 10 µM, compound concentration 10 uM
[5] = 48 h, 1 µM, compound concentration 1 uM
[6] = 48 h, 10 µM, compound concentration 10 uM

`CC(C)S(=O)(=O)c1ccccc1Nc1nc(N[C@@H]2CCCN(CCCCCCCNC(=O)COc3cccc4c3C(=O)N(C3CCC(=O)NC3=O)C4=O)C2)ncc1Cl` (some centres not stated) was tested, and the “Population Apoptotic (%)” value [1] was 72% and 70%, the “Population Fragmented Nuclei (%)” value [1] was 2% and 3% and the “Population Healthy Nuclei (%)” value [1] was 80% and 76%. For the same compound, the “Population Hoechst High Intensity Objects (%)” value [1] was 8% and 16%, the “Population Membrane Permeable-Phenotype (%)” value [1] was 0% and the “Population Mitochondria Different-Phenotype (%)” value [1] was 61% and 50%. The “Population Mitotic Cells (%)” value [1] was 27% and 29%, the “Population Normal (%)” value [1] was 91% and 83% and the “Population Pyknosed Nuclei (%)” value [1] was 17% and 19%. For the same compound, the “Population Tubulin-Different-Phenotype (%)” value [1] was 75% and 73%, the “Total Cell Count” value [1] was 378 and 397 and the “Population Apoptotic (%)” value [2] was 48% and 67%. The “Population Fragmented Nuclei (%)” value [2] was 4% and 5%, the “Population Healthy Nuclei (%)” value [2] was 63% and 65% and the “Population Hoechst High Intensity Objects (%)” value [2] was 18% and 15%. The “Population Membrane Permeable-Phenotype (%)” value [2] was 6%, the “Population Mitochondria Different-Phenotype (%)” value [2] was 70% and the “Population Mitotic Cells (%)” value [2] was 51% and 32%. For the same compound, the “Population Normal (%)” value [2] was 81% and 84%, the “Population Pyknosed Nuclei (%)” value [2] was 31% and 29% and the “Population Tubulin-Different-Phenotype (%)” value [2] was 48% and 66%. For the same compound, the “Total Cell Count” value [2] was 366 and 343, the “Population Apoptotic (%)” value [3] was 65% and 76% and the “Population Fragmented Nuclei (%)” value [3] was 3% and 5%. The “Population Healthy Nuclei (%)” value [3] was 82% and 79%, the “Population Hoechst High Intensity Objects (%)” value [3] was 12% and 14% and the “Population Membrane Permeable-Phenotype (%)” value [3] was 1%. For the same compound, the “Population Mitochondria Different-Phenotype (%)” value [3] was 65% and 63%, the “Population Mitotic Cells (%)” value [3] was 34% and 23% and the “Population Normal (%)” value [3] was 87% and 85%. The “Population Pyknosed Nuclei (%)” value [3] was 14% and 15%, the “Population Tubulin-Different-Phenotype (%)” value [3] was 69% and 67% and the “Total Cell Count” value [3] was 385 and 384. For the same compound, the “Population Apoptotic (%)” value [4] was 79% and 70%, the “Population Fragmented Nuclei (%)” value [4] was 6% and 3% and the “Population Healthy Nuclei (%)” value [4] was 65% and 61%. The “Population Hoechst High Intensity Objects (%)” value [4] was 19%, the “Population Membrane Permeable-Phenotype (%)” value [4] was 1% and 2% and the “Population Mitochondria Different-Phenotype (%)” value [4] was 81% and 87%. For the same compound, the “Population Mitotic Cells (%)” value [4] was 20% and 30%, the “Population Normal (%)” value [4] was 80% and the “Population Pyknosed Nuclei (%)” value [4] was 28% and 34%. For the same compound, the “Population Tubulin-Different-Phenotype (%)” value [4] was 85% and 93%, the “Total Cell Count” value [4] was 341 and 356 and the “Population Apoptotic (%)” value [5] was 78% and 74%. The “Population Fragmented Nuclei (%)” value [5] was 3%, the “Population Healthy Nuclei (%)” value [5] was 84% and 83% and the “Population Hoechst High Intensity Objects (%)” value [5] was 12% and 14%. The “Population Membrane Permeable-Phenotype (%)” value [5] was 0% and 1%, the “Population Mitochondria Different-Phenotype (%)” value [5] was 66% and 57% and the “Population Mitotic Cells (%)” value [5] was 21% and 25%. For the same compound, the “Population Normal (%)” value [5] was 87% and 85%, the “Population Pyknosed Nuclei (%)” value [5] was 11% and 13% and the “Population Tubulin-Different-Phenotype (%)” value [5] was 66% and 57%. For the same compound, the “Total Cell Count” value [5] was 316 and 306, the “Population Apoptotic (%)” value [6] was 78% and 74% and the “Population Fragmented Nuclei (%)” value [6] was 6% and 5%. The “Population Healthy Nuclei (%)” value [6] was 70% and 63%, the “Population Hoechst High Intensity Objects (%)” value [6] was 18% and 20% and the “Population Membrane Permeable-Phenotype (%)” value [6] was 2% and 1%. For the same compound, the “Population Mitochondria Different-Phenotype (%)” value [6] was 73% and 79%, the “Population Mitotic Cells (%)” value [6] was 21% and 25% and the “Population Normal (%)” value [6] was 81% and 79%. For the same compound, the “Population Pyknosed Nuclei (%)” value [6] was 23% and 31%, the “Population Tubulin-Different-Phenotype (%)” value [6] was 66% and 77% and the “Total Cell Count” value [6] was 296 and 313.

`COC(=O)Nc1nc2c(s1)-c1c(c(-c3cccnc3)nn1-c1ccc(C3(N(C)C)CC3)cc1)CC2.Cl.Cl` was tested, and the “Population Apoptotic (%)” value [1] was 62% and 58%, the “Population Fragmented Nuclei (%)” value [1] was 5% and 1% and the “Population Healthy Nuclei (%)” value [1] was 82% and 89%. The “Population Hoechst High Intensity Objects (%)” value [1] was 11% and 10%, the “Population Membrane Permeable-Phenotype (%)” value [1] was 1% and the “Population Mitochondria Different-Phenotype (%)” value [1] was 41% and 51%. The “Population Mitotic Cells (%)” value [1] was 37% and 41%, the “Population Normal (%)” value [1] was 88% and 89% and the “Population Pyknosed Nuclei (%)” value [1] was 12% and 9%. The “Population Tubulin-Different-Phenotype (%)” value [1] was 75% and 76%, the “Total Cell Count” value [1] was 359 and 348 and the “Population Apoptotic (%)” value [2] was 73% and 64%. For the same compound, the “Population Fragmented Nuclei (%)” value [2] was 5%, the “Population Healthy Nuclei (%)” value [2] was 75% and 82% and the “Population Hoechst High Intensity Objects (%)” value [2] was 17% and 10%. For the same compound, the “Population Membrane Permeable-Phenotype (%)” value [2] was 3%, the “Population Mitochondria Different-Phenotype (%)” value [2] was 66% and 52% and the “Population Mitotic Cells (%)” value [2] was 26% and 35%. The “Population Normal (%)” value [2] was 82% and 89%, the “Population Pyknosed Nuclei (%)” value [2] was 18% and 11% and the “Population Tubulin-Different-Phenotype (%)” value [2] was 90% and 87%. For the same compound, the “Total Cell Count” value [2] was 245 and 351, the “Population Apoptotic (%)” value [3] was 66% and 71% and the “Population Fragmented Nuclei (%)” value [3] was 4%. The “Population Healthy Nuclei (%)” value [3] was 81% and 82%, the “Population Hoechst High Intensity Objects (%)” value [3] was 20% and 17% and the “Population Membrane Permeable-Phenotype (%)” value [3] was 2% and 1%. The “Population Mitochondria Different-Phenotype (%)” value [3] was 43% and 55%, the “Population Mitotic Cells (%)” value [3] was 33% and 28% and the “Population Normal (%)” value [3] was 79% and 82%. The “Population Pyknosed Nuclei (%)” value [3] was 14% and 12%, the “Population Tubulin-Different-Phenotype (%)” value [3] was 81% and 85% and the “Total Cell Count” value [3] was 313 and 342. For the same compound, the “Population Apoptotic (%)” value [4] was 67% and 58%, the “Population Fragmented Nuclei (%)” value [4] was 8% and 6% and the “Population Healthy Nuclei (%)” value [4] was 70% and 78%. The “Population Hoechst High Intensity Objects (%)” value [4] was 15% and 18%, the “Population Membrane Permeable-Phenotype (%)” value [4] was 4% and 3% and the “Population Mitochondria Different-Phenotype (%)” value [4] was 70% and 52%. The “Population Mitotic Cells (%)” value [4] was 32% and 41%, the “Population Normal (%)” value [4] was 85% and 81% and the “Population Pyknosed Nuclei (%)” value [4] was 21% and 14%. For the same compound, the “Population Tubulin-Different-Phenotype (%)” value [4] was 86% and 82%, the “Total Cell Count” value [4] was 240 and 296 and the “Population Apoptotic (%)” value [5] was 62%. The “Population Fragmented Nuclei (%)” value [5] was 11% and 8%, the “Population Healthy Nuclei (%)” value [5] was 81% and 80% and the “Population Hoechst High Intensity Objects (%)” value [5] was 23% and 25%. The “Population Membrane Permeable-Phenotype (%)” value [5] was 1%, the “Population Mitochondria Different-Phenotype (%)” value [5] was 19% and 27% and the “Population Mitotic Cells (%)” value [5] was 37%. The “Population Normal (%)” value [5] was 76% and 74%, the “Population Pyknosed Nuclei (%)” value [5] was 6% and 11% and the “Population Tubulin-Different-Phenotype (%)” value [5] was 78% and 76%. For the same compound, the “Total Cell Count” value [5] was 490 and 355, the “Population Apoptotic (%)” value [6] was 64% and 60% and the “Population Fragmented Nuclei (%)” value [6] was 8% and 11%. For the same compound, the “Population Healthy Nuclei (%)” value [6] was 77% and 80%, the “Population Hoechst High Intensity Objects (%)” value [6] was 17% and 20% and the “Population Membrane Permeable-Phenotype (%)” value [6] was 3% and 2%. For the same compound, the “Population Mitochondria Different-Phenotype (%)” value [6] was 45% and 39%, the “Population Mitotic Cells (%)” value [6] was 35% and 40% and the “Population Normal (%)” value [6] was 82% and 79%. For the same compound, the “Population Pyknosed Nuclei (%)” value [6] was 13% and 8%, the “Population Tubulin-Different-Phenotype (%)” value [6] was 80% and 77% and the “Total Cell Count” value [6] was 310 and 354.
